Compound activity deposited in PubChem by Johns Hopkins Ion Channel Center.
This is a sample that favours compounds with a hit; in the whole collection about 2.3% have one here.
TRPC6 inhibitor: mouse TRPC6 channel inhibitors, primary screen, cell-based, HEK293, membrane potential dye; ACh-evoked depolarization; stronger effect = lower value; B-score at 10 µM; Short transient receptor potential channel 6 (Mus musculus), Q61143; 310,000 compounds, 1.1% hits;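 active = B-score under library mean minus 3 SD, initial fluorescence not abnormally high, positive integrated signal ratio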;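 note: B-score derived from integrated fluorescence ratio over the kinetic read; more negative B-score means stronger inhibition of depolarization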
Target sequence (Q61143 whole entry, looked up): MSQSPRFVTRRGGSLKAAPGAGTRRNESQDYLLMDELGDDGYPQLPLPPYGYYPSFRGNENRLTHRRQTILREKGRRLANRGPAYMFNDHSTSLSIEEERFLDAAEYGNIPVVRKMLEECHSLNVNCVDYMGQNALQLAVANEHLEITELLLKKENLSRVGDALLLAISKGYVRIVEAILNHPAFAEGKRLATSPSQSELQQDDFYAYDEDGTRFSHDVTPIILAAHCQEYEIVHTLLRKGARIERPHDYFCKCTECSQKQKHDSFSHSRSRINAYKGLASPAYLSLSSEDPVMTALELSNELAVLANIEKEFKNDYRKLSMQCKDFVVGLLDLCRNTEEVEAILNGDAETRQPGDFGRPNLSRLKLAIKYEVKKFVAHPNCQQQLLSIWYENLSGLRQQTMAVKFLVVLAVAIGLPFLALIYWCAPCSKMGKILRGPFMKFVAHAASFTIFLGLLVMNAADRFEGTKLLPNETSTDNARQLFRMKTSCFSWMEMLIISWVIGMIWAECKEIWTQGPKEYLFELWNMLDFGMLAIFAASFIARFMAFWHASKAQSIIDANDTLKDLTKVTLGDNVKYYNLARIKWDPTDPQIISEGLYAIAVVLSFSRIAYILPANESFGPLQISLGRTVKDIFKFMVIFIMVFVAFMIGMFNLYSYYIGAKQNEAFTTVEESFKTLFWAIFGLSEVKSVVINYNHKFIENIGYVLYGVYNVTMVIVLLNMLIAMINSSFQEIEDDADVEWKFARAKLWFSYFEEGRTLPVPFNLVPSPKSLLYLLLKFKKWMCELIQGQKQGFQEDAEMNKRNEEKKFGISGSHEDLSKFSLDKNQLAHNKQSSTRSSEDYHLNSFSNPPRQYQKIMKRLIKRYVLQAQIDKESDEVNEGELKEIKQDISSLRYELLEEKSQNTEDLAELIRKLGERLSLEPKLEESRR
TRPC4 agonist: activators of mouse TRPC4 channel, primary screen, Fluo4 calcium, HEK293 TRPC4beta/mu-opioid cells; AID 2237, 2010; B-score at 10 µM; Fluo4 calcium fluorescence; stronger effect = higher value; 310,000 compounds, 0.49% hits; Short transient receptor potential channel 4 (Mus musculus), Q9QUQ5;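 active = B-score above 5 SD of library B-scores, and initial fluorescence ratio not above library mean plus 5 SD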;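 note: positive B-score marks a calcium rise read as TRPC4 activation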
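Incubation: 45 min room-temperature Fluo4 loading, 110 s read / System: HEK293 cells stably co-expressing mouse TRPC4beta and mu-opioid receptor / Signal: Fluo4 fluorescence, kinetic / Control set: buffer (low) and maximal DAMGO (high) / Measure: integrated baseline-normalised fluorescence ratio, converted to per-well B score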
TRPC4 potent: positive allosteric modulators of TRPC4, primary screen, cell-based, mouse TRPC4beta, HEK293 mu-opioid, Fluo-4 calcium; DAMGO EC20, Fluo-4 Ca2+ flux; stronger effect = higher value; AID 2227, 2009; 310,000 compounds, 0.42% hits; B-score at 10 µM;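 active = B-score of calcium response area above 5 SD of library B-scores, with initial fluorescence ratio within 5 SD of library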;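 note: B-score of integrated fluorescence ratio over time as area under calcium response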
TRPC4 inh: inhibitors of mouse TRPC4 channel, primary screen, Fluo4 calcium, HEK293 TRPC4beta/mu-opioid cells | Short transient receptor potential channel 4 (Mus musculus), Q9QUQ5 | DAMGO-evoked Fluo4 calcium flux; stronger effect = lower value | B-score at 10 µM | 300,000 compounds, 0.39% hits | AID 2247, 2010;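 active = B-score over 3 SD under the library average, no early fluorescence shift, positive overall ratio signal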
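Material: HEK293 cells with stable TRPC4beta plus mu-opioid receptor expression; probe or stimulus: DAMGO in two steps, submaximal then maximal; technique: Fluo4 calcium fluorescence by kinetic imaging, 5 s 1 Hz baseline; measure: integrated fluorescence ratio relative to baseline, converted to per-well B score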
TRPC6 activator: mouse TRPC6 channel activators, primary screen, cell-based, HEK293, membrane potential dye; Short transient receptor potential channel 6 (Mus musculus), Q61143; HEK293-TRPC6 membrane potential dye fluorescence; stronger effect = higher value; B-score at 10 µM; 310,000 compounds, 0.13% hits; AID 2550, 2010;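 active = B-score of the integrated fluorescence ratio above library mean plus 3 SD, and starting fluorescence ratio within library mean plus 5 SD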;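 note: higher score means more depolarization so channel activation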
* = called active by the depositor; i = inactive.

SMILES | TRPC6 inhibitor | TRPC4 agonist | TRPC4 potent | TRPC4 inh | TRPC6 activator
COc1cc(OC)c(C(=O)OCC(=O)NCCc2ccccc2)cc1OC | i | i | i | i | i
CCOCCSC1=C(C#N)C(c2cccs2)C(C(C)=O)=C(C)N1 (stereo unspecified) | i | i | i | -6* | i
CN(C)CCCN(C(=O)c1ccc(S(=O)(=O)N2CCc3ccccc3C2)cc1)c1nc2c(F)cc(F)cc2s1 | i | 58* | i | i | i
N[C@@H](Cc1ccccc1)C(=O)N1CCC(C(=O)N[C@@H](Cc2c[nH]c3ccccc23)C(=O)O)CC1 | i | i | i | -6* | i
Cc1ccc(S(=O)(=O)N2CCC(C(=O)OCC(=O)N(C)CC(=O)Nc3ccc(F)cc3)CC2)cc1C | i | i | 79* | i | i
O=C(CC1C(=O)NCCN1C1CCCC1)NCc1cccc(OC(F)(F)F)c1 (stereo unspecified) | i | i | i | i | i
COc1ccc(OCCN(C)Cc2c(O)ccc3ccccc23)cc1 | i | i | 18* | i | i
O=c1c2ccccc2nc(SCc2ccccc2)n1CC1CCCO1 (stereo unspecified) | i | i | i | -7* | i
Cn1c(=O)c2c(nc(SCc3cccnc3)n2Cc2ccc(F)cc2)n(C)c1=O | i | i | i | -5* | i
Cc1nc2c(C)cccc2c2c1CCS2 | i | i | i | i | i
NC(=S)N/N=C1/CCSc2ccc3ccccc3c21 | i | i | 17* | i | i
COc1ccc(CN(CCN(C)C)c2ccccn2)cc1 | i | i | i | i | i
O=C(NCCN1CCOCC1)c1ccc2c(c1)N(Cc1ccc(F)cc1)C(=O)CS2 | i | i | i | -7* | i
CC(C)CSc1oc(-c2ccco2)nc1S(=O)(=O)c1ccccc1 | i | i | i | i | i
COc1cccc(/C=C/c2nc(C#N)c(NCC(C)C)o2)c1 | i | i | i | i | i
Cc1oc(-c2ccc(Cl)cc2)nc1CS(=O)CC(=O)NCCN1CCCCCC1 (stereo unspecified) | i | i | i | i | i
OC1(c2ccc(Br)cc2)CN(c2ccccc2)C2=[N+]1CCS2 (stereo unspecified) | i | 93* | i | i | i
O=C(Nc1ccc(Cl)c([N+](=O)[O-])c1)C(Sc1ccccc1)c1ccccc1 (stereo unspecified) | i | i | i | i | i
CN(C)C(CNC(C(=O)Nc1ccc(F)cc1)c1ccccc1)c1ccccc1 (stereo unspecified) | i | 139* | i | i | i
CCCCNC(=O)C1CCCN(S(=O)(=O)c2c(C)noc2/C=C/c2cccs2)C1 (stereo unspecified) | i | i | i | i | i
Nc1ncc(Br)cc1S(=O)(=O)Nc1cc(C(F)(F)F)cc(C(F)(F)F)c1 | i | 46* | i | i | i
CC(C)n1c(=N)c(C(=O)NCCc2ccccc2)cc2c(=O)n3ccccc3nc21 | -10* | i | i | i | i
Cc1ccc(-n2c(C)cc(C)c(C#N)c2=O)cc1Cl | i | 45* | i | -6* | i
N#Cc1c(-c2cccs2)nc(SCc2ccc(Cl)cc2)[nH]c1=O | i | i | 15* | -7* | i
Cc1cccc(N2CCN(C(=O)C3(S(=O)(=O)c4ccc(Cl)cc4)CC3)CC2)c1C | i | i | 19* | i | i
SMILES | TRPC6 inhibitor | TRPC4 agonist | TRPC4 potent | TRPC4 inh | TRPC6 activator
CCOC(=O)C1CCN(Cc2cnc(NC(=O)OC)s2)CC1 | i | i | i | i | i
C=CCn1c(=N)c(C(=O)NCCCOC)cc2c(=O)n3ccccc3nc21 | i | i | i | i | i
COc1ccc(C(=O)NNC(=S)NC(=O)/C=C/c2cccs2)cc1 | i | i | i | i | i
CC1CCCCN1S(=O)(=O)c1ccc(C(=O)N(CCCN(C)C)c2nc3ccc(Br)cc3s2)cc1 (stereo unspecified) | i | 143* | i | i | i
CCCCOc1ccc(C(=O)NCC(=O)NCC(c2ccc(OC)cc2)N2CCCC2)cc1 (stereo unspecified) | i | i | 14* | i | i
CN1CCN(CCOc2cccc(Cl)c2)CC1 | i | i | 14* | i | i
Cc1ccc(SCCNC(=S)Nc2ccccc2)cc1 | i | i | i | i | i
C#CCNC(=O)C1=C[C@@H](c2ccc(C#C)cc2)C[C@@H](OCc2ccc(CO)cc2)O1 | i | i | i | i | i
Cc1ccc(-c2nc3c(c(=O)c4ccccc4n3C)c(=O)n2-c2ccc(F)cc2)cc1 | i | i | i | i | i
CC1CC(C)CN(CCCNC(=O)c2ccc3c(SCC(=O)O)c4c(nc3c2)CCC4)C1 (stereo unspecified) | i | 76* | i | i | i
O=c1cc(CN2CCOCC2)c2ccc(O)c(O)c2o1 | i | i | i | i | i
O=C(c1cc2c(ccc3ccccc32)o1)N1CCN(c2ncc(C(F)(F)F)cc2Cl)CC1 | i | 80* | i | i | i
COc1ccc(C(=O)NNC(=S)NC(=O)c2cccs2)cc1 | i | 85* | i | i | i
N/C(Cc1cccc2ccccc12)=N\OC(=O)Cc1cccs1 | i | i | i | i | i
CN(Cc1ccccc1)C(=O)c1oc(=O)c2ccccc2c1-c1ccccc1 | i | i | 16* | i | i
COc1ccc(C(CNC(=O)COc2ccccc2OC)N(C)C)cc1OC (stereo unspecified) | i | 137* | i | i | i
C=CCc1ccccc1OCC(O)CN1CCOCC1 (stereo unspecified) | i | i | i | i | i
Cc1ccccc1NC(=S)NCCc1ccccn1 | i | 88* | i | i | i
O=C(NNC(=S)NC(=O)c1ccccc1[N+](=O)[O-])c1ccc(Cl)cc1Cl | i | 49* | i | i | i
CC1CN(C)C(C)c2c1oc1ccc([N+](=O)[O-])cc21 (stereo unspecified) | i | 115* | i | i | i
O=C1NC(=S)N/C1=C/c1cc([N+](=O)[O-])ccc1O | i | i | i | i | i
COc1cc(OC)cc(C(=O)NC(=S)NNC(=O)[C@H]2C[C@@H]2c2ccccc2)c1 | i | 192* | i | i | i
CCOC(=O)C1(Cc2ccccc2)CCN(Cc2cccn2-c2cccnc2)CC1 | i | 45* | i | i | i
